The source of these data is ChEMBL document CHEMBL4190408 (J Med Chem, 2018).

Molecules are shown by their SMILES. In brackets after ≈: the same amount, converted by molar mass.

Data set [1] in a line: in vitro. As to conditions: mouse, liver microsomes.
A short description of data set [2]: in vitro. As to conditions: human, liver microsomes. On the technique in general: Liver microsomes are vesicles of endoplasmic reticulum, rich in cytochrome P450 enzymes.
Data set [3] in a line: physchem. To be noted: buffer, pH 7.4.
Data set [4] in a line: physchem. To be noted: phosphate buffer, pH 7.4.
Data set [5] deals with T1, Voltage-gated inwardly rectifying potassium channel KCNH2 (Homo sapiens, UniProt Q12809).
T1 sequence (Q12809 whole entry): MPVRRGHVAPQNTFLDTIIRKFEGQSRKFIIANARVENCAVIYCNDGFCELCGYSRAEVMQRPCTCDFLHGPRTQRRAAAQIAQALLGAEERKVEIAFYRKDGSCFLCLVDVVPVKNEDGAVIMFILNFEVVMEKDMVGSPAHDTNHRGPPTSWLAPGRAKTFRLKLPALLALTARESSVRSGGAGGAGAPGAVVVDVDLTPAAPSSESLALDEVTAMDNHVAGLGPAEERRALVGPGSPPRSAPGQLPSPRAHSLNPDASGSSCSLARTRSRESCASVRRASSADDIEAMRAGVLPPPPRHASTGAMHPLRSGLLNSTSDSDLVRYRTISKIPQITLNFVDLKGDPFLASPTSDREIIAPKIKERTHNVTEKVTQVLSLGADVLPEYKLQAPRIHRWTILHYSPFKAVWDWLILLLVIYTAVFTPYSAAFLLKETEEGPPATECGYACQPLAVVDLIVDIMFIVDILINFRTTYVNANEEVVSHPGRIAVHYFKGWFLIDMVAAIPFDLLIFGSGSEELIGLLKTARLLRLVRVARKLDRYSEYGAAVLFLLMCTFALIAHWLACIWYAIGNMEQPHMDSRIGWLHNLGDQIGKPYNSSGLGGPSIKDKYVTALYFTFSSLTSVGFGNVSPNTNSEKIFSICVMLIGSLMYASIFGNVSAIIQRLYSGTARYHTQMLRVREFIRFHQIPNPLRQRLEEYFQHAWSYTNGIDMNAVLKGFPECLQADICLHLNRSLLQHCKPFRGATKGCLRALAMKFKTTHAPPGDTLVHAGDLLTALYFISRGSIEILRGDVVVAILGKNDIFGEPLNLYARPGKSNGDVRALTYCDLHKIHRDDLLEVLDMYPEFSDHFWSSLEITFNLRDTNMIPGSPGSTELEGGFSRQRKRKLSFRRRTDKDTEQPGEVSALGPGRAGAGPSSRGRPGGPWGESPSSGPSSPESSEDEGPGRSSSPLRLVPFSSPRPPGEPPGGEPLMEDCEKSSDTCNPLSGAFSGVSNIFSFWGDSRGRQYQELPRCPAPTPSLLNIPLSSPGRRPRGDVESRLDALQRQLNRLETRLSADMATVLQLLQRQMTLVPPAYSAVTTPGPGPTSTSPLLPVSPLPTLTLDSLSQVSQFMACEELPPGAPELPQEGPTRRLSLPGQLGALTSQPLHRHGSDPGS
Data set [6] deals with T2, Cytochrome P450 3A4 (Homo sapiens, UniProt P08684). As to conditions: liver microsomes.
T2 sequence (P08684 whole entry): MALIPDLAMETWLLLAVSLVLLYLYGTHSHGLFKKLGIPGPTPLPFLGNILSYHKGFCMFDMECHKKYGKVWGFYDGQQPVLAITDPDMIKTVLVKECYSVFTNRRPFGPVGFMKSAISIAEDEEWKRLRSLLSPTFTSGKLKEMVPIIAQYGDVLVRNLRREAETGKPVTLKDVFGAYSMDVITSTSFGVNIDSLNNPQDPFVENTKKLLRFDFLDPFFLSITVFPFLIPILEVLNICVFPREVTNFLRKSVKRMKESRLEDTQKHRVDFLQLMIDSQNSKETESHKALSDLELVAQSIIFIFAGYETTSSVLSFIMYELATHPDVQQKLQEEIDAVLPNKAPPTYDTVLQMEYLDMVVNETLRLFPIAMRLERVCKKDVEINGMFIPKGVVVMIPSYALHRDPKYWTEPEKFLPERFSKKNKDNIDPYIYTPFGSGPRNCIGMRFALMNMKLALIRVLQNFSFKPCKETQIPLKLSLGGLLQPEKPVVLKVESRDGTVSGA
The nature of data set [7]: Thermodynamic solubility of the compound in pH 7.4 solution after 90 mins by UVLC-MS analysis. The class given is physicochemical. To be noted: for Therm_solubility: buffer, pH 7.4, 1.5 h; for solubility thermodynamic at 1.5 h: pH 7.4 solution, pH 7.4, read-out: Therm_solubility.
Data set [8] in a line: Half life in Balb/c mouse at 1 mg/kg, iv. The class given is ADME, organism-based. To be noted: Balb/c, in vivo. The gist of the method:
(§1)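 Intravenous PK in male Balb/C mice, n=3, at 1 mpk. Vehicle was 30% DMA or 15% NMP, depending on the compound.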

Data set [9] in a line: Oral bioavailability in Balb/c mouse at 10 mg/kg after 1 hr. As to conditions: Balb/c, in vivo. The format is ADME, organism-based. The essentials:
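Male Balb/C mice, n=3. Oral dose of 10 mpk as a homogeneous suspension of crystalline solid in 0.1% Tween 80, 0.1% silicone antifoam, 1% methylcellulose (400 cps) in water. I.v. dose of 1 mpk in 30% DMA or 15% NMP, depending on the compound. Bioavailability was extrapolated from the i.v./p.o. experiments.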

Data set [10] deals with Mus musculus. As to the kind of experiment: Unbound AUC (infinity) in Balb/c mouse at 10 mg/kg, po after 1 hr. The format is ADME, organism-based. To be noted: in vivo.
Data set [11] deals with Mus musculus. In words: Unbound Cmax in Balb/c mouse at 10 mg/kg, po after 1 hr. To be noted: in vivo. The format is ADME, organism-based.
Data set [12] in a line: Clearance in Balb/c mouse at 1 mg/kg, iv. The format is ADME, organism-based. As to conditions: Balb/c, in vivo. The gist of the method:
as §1

A short description of data set [13]: Apparent clearance in Balb/c mouse at 10 mg/kg, po after 1 hr. The format is ADME, organism-based. To be noted: in vivo.
Data set [14] deals with Mus musculus. As to the kind of experiment: Unbound AUC in Balb/c mouse at 1 mg/kg, iv. The class given is ADME, organism-based. As to conditions: in vivo. The gist of the method:
as §1

Data set [15] can be described thus: Volume of distribution at steady state in Balb/c mouse at 1 mg/kg, iv. The class given is ADME, organism-based. As to conditions: Balb/c, in vivo, read-out: Vdss. The essentials: as §1
The nature of data set [16]: Fraction unbound in mouse blood. The format is ADME, tissue-based.
The target in data set [17] is T2, Cytochrome P450 3A4.
The target in data set [18] is T1, Voltage-gated inwardly rectifying potassium channel KCNH2. This is another data set of the same source.

In general, microsomal CLint refers to the rate of metabolic loss divided by the concentration. Read a high microsomal CLint as faster metabolism. With `COc1ccc(NC(=O)N2CCN(c3nc(N)nc4sc(-c5cccnc5)nc34)CC2)cc1`, the intrinsic clearance (microsomal CLint) at 0.75 h, 3 µM amounted to 87 µL/min/mg in [1] and 35 µL/min/mg in data set [2].

In general, kinetic solubility refers to solubility judged after dilution from a stock solution rather than from solid. As usually defined, the logD is lipophilicity at a set pH, counting ionised and neutral species. As to `Nc1nc(N2CCN(C(=O)c3nc4ccccc4[nH]3)CC2)c2ncsc2n1`, the solubility (kinetic) at 1.5 h in data set [3] was 38 µM (≈ 14.5 µg/mL). In data set [4], the logD at 1.5 h came to 2.54.

The term IC50 denotes the concentration that gives 50% inhibition. The low end stands for inhibition by little substance, the high end for a need for much substance. With `COc1ccc(NC(=O)N2CCN(c3nc(N)nc4scnc34)C(C)C2)cc1` (stereo unspecified), in [3], the solubility (kinetic) at 1.5 h was over 350 µM. In addition, the IC50 result in [5] and in [6] was “Nd(Insoluble)” throughout. Moreover, in data set [7], the Therm_solubility entry is “Nd(Insoluble)”.

By half-life is commonly meant the time in which the quantity being followed falls by half. Read a low half-life as fast loss. As a reminder, the bioavailability is the share of a dose that reaches the circulation, judged against a reference dose that is usually intravenous. A low value points to poor availability. Usually clearance stands for the rate of elimination divided by the concentration. A low value points to a low capacity for elimination. One may read the CL/F as clearance divided by bioavailability, as obtained after extravascular dosing. The term fraction unbound denotes free concentration divided by total concentration. On to `COc1ccc(NC(=O)N2CCN(c3nc(N)nc4scnc34)[C@@H](C)C2)cc1`, for which the figures for the microsomal CLint at 0.75 h, 3 µM in [1] and in data set [2] were 35 µL/min/mg and 14 µL/min/mg, respectively. This compound also displayed a solubility (kinetic) at 1.5 h in data set [3] of over 350 µM. The same compound had a half-life in [8] of 54 min. The compound further yielded a bioavailability in data set [9] of 68%. For the same compound, the fAUC in data set [10] came out at 0.205 µM·h; in data set [14] it was 0.03 µM·h. In data set [11], this compound gave a fCmax of 194 nM. In data set [12], this compound registered a clearance of 29 mL/min/kg. In data set [13], the apparent clearance CL/F worked out at 42 mL/min/kg. Further, in data set [15], the Vd is 1 L/kg. For the same compound, in data set [16], the fraction unbound came to 0.02. Besides, the logD at 1.5 h in [4] turned out to be 2.32. Besides, the results for the half-inhibitory concentration (IC50) in data set [17] and in data set [18] were over 20 µM and 17 µM, respectively. Also, the solubility thermodynamic at 1.5 h in data set [7] was 30 µM (≈ 12 µg/mL).

Regarding `COc1ccc(NC(=O)N2CCN(c3nc(N)nc4sccc34)[C@@H](C)C2)c(C)c1`, in data set [3], the kinetic solubility at 1.5 h is 82 µM (≈ 33.8 µg/mL). This compound gave a logD at 1.5 h in data set [4] of 2.39.

The compound `COc1ccc(NC(=O)N2C[C@@H](C)N(c3nc(N)nc4scnc34)[C@@H](C)C2)cc1` came in with a solubility (kinetic) at 1.5 h in data set [3] of 83 µM (≈ 34.3 µg/mL). In addition, the IC50 entry in [5] and in data set [6] was “Nd(Insoluble)” throughout. The Therm_solubility result in data set [7] was “Nd(Insoluble)”.

`Nc1nc(N2CCN(C(=O)COc3ccc(Cl)cc3)CC2)c2ncsc2n1`: the solubility (kinetic) at 1.5 h in data set [3] came to 13 µM (≈ 5.26 µg/mL). The logD at 1.5 h in data set [4] was 2.68.

On to `COc1ccc(NC(=O)N2CCN(c3nc(N)nc4scnc34)[C@@H](C)C2)c(C)n1`, for which, in data set [3], the solubility (kinetic) at 1.5 h was over 350 µM. Moreover, the results for the IC50 in data set [17] and in data set [18] were over 20 µM and over 30 µM, respectively. Besides, the solubility thermodynamic at 1.5 h in data set [7] is 362 µM (≈ 150 µg/mL).

For `COc1ccc(NC(=O)N2CCN(c3nc(N)nc4scnc34)[C@@H](C)C2)c(C)c1`, the kinetic solubility at 1.5 h in data set [3] is 160 µM (≈ 66.2 µg/mL). For the same compound, the solubility thermodynamic at 1.5 h in [7] worked out at 3 µM (≈ 1.24 µg/mL).

In [3], `COc1ccc(NC(=O)N2CCN(c3nc(N)nc4scnc34)CC2)c(C)n1` gave a solubility (kinetic) at 1.5 h of 207 µM (≈ 82.9 µg/mL). The same compound displayed a logD at 1.5 h in [4] of 1.65.

Compound `COc1ccc(NC(=O)N2CCN(c3nc(N)nc4scnc34)[C@H](C)C2)c(C)c1` came in with a solubility (kinetic) at 1.5 h in [3] of 170 µM (≈ 70.3 µg/mL). The Therm_solubility result in data set [7] is on record as “Nd(Insoluble)”.

`Nc1nc(N2CCN(C(=O)Nc3cccnc3)CC2)c2ncsc2n1` gave a solubility (kinetic) at 1.5 h in data set [3] of over 350 µM. For the same compound, the logD at 1.5 h in data set [4] was found to be 1.46.

`COc1ccc(NC(=O)N2CC3CCC(C2)N3c2nc(N)nc3scnc23)cc1` came in with a kinetic solubility at 1.5 h in data set [3] of over 350 µM. In addition, the IC50 result in [5] and in [6] was “Nd(Insoluble)” throughout. Further, in [7], the Therm_solubility result is “Nd(Insoluble)”.

In data set [3], `Cc1ccccc1NC(=O)N1CCN(c2nc(N)nc3scnc23)CC1` came in with a solubility (kinetic) at 1.5 h of 33 µM (≈ 12.2 µg/mL). Moreover, the logD at 1.5 h in [4] is 2.12.

`Nc1nc(N2CCN(C(=O)c3cc4ccccc4[nH]3)CC2)c2ncsc2n1` registered a solubility (kinetic) at 1.5 h in data set [3] of 14 µM (≈ 5.31 µg/mL). Besides, the logD at 1.5 h in data set [4] was 2.84.

For the compound `COc1cc(C)c(NC(=O)N2CCN(c3nc(N)nc4scnc34)CC2)cn1`, in data set [3], the solubility (kinetic) at 1.5 h is over 350 µM. This compound also returned a logD at 1.5 h in data set [4] of 1.66.

In data set [3], `COc1ccc(NC(=O)N2CCN(c3nc(N)nc4scnc34)CC2)cn1` registered a kinetic solubility at 1.5 h of 293 µM (≈ 113 µg/mL). The compound further had a logD at 1.5 h in [4] of 1.79.
